Only some compounds are listed: those with a hit (about 3.5% of all), similar ones and a draw of the others.
MrgX1 allo act = allosterically activates human MrgX1 receptor signaling. AID 588675. 310,000 compounds, 0.63% hits. MrgX1-HEK293, Fluo-4 calcium flux, FDSS; active compounds read high. B-score at 10 µM. Q96LB2;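 active = plate-corrected calcium response at least 3 library SD above typical, normal starting fluorescence, not activating the receptor alone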;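 note: compound read alongside a low EC10 to EC30 dose of BAM8-22 agonist; peak minus trough fluorescence over baseline measured at the second addition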
Target sequence (Q96LB2 whole entry, looked up): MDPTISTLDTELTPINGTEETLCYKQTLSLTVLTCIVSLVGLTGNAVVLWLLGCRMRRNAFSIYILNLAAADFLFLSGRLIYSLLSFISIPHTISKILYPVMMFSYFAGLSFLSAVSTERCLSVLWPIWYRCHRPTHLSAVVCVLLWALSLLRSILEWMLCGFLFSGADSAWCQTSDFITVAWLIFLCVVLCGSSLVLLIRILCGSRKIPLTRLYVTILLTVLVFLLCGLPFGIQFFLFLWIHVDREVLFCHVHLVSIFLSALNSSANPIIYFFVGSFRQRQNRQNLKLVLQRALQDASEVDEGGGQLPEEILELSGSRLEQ
RGS4 act = potentiators or activators of RGS4; HEK293 M3R/inducible RGS4, carbachol calcium flux Fluo4; active compounds read low; B-score at 10 µM; 310,000 compounds, 0.92% hits;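 active = B-score of the integrated calcium signal more than 4 SD below the library mean, with starting fluorescence not abnormally high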;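 note: negative B-score means reduced calcium response which marks RGS4 activation or potentiation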
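Assay system: Inducible-RGS4 HEK293 cells carrying M3 receptor | Schedule: Compound preincubation 20 min at room temperature before agonist | Signal: Kinetic calcium fluorescence imaging with Fluo4-AM dye, 2 µM | Read-out basis: B score from integrated fluorescence ratio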
MrgX1 agonist = activates human MrgX1 receptor signaling | Q96LB2 | MrgX1-HEK293 cells, Fluo-4 calcium fluorescence, agonist mode; active compounds read high | B-score at 10 µM | 310,000 compounds, 0.44% hits;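 active = calcium response B-score plate-corrected fluorescence ratio at least 3 library SD, with starting fluorescence B-score inside 5 SD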
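System: HEK293 cells stably expressing human MrgX1 receptor; Dosing: test compound in the initial addition of three; Schedule: overnight plating, then 30 min 37 °C plus 30 min room-temperature dye loading; Detection: kinetic calcium dye fluorescence, Fluo-4 NW; Controls: per-plate positive and negative controls for Z′ factor.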
RGS4 block = inhibitors of human RGS4. P49798. HEK293 M3R/RGS4 inducible, Fluo-4 calcium flux; active compounds read high; triggered by carbachol at its EC20. B-score at 10 µM. 310,000 compounds, 0.45% hits. AID 463165;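 active = B-score, a plate-corrected calcium signal, over three deviations above library mean, with baseline fluorescence within five deviations of library mean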;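 note: RGS4 expression induced by doxycycline in cells with stable M3 receptor; B-score is computed from the integrated fluorescence ratio over baseline after carbachol; higher B-score means a larger calcium signal and so more RGS4 inhibition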
Target sequence (P49798 whole entry, looked up): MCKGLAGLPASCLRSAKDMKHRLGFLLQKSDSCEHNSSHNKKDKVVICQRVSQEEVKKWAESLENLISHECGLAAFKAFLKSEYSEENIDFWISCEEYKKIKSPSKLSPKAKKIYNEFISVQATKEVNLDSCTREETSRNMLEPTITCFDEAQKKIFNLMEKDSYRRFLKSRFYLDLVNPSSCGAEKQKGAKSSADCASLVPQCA
MrgX1 antag = human MrgX1 receptor antagonism, primary screen. Q96LB2. MRGX1-HEK293 calcium flux, Fluo-4, BAM8-22 antagonism; active compounds read low. B-score at 10 µM. 310,000 compounds, 1.3% hits;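 active = calcium-response B-score plate-corrected more than 3 library SD below zero, starting fluorescence within 5 deviations, no agonist response on first addition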;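 note: peak minus trough fluorescence over baseline after final BAM8-22 challenge near maximal dose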
A number is an active result; 0 = inactive; - = no result shown.

SMILES | MrgX1 allo act | RGS4 act | MrgX1 agonist | RGS4 block | MrgX1 antag
O=C(Nc1ccc(Cl)cc1)NC1CCCC1Cc1ccco1 (centres undefined) | 0 | 0 | 0 | 0 | 0
COc1ccc(S(=O)(=O)N2CCOCC2)cc1NC(=O)CCc1nc2ccccc2c(=O)[nH]1 | 0 | 0 | 0 | 0 | 0
CNC(=O)C(=O)NCC1CCCN1S(=O)(=O)c1cccs1 (centres undefined) | 0 | 0 | 0 | 0 | 0
CN(C)c1ccc(/C=N/N(CCO)C2=NS(=O)(=O)c3ccccc32)cc1 | 0 | -7.91 | 0 | 0 | 0
Cc1cc(NC(=O)COC(=O)C2CC(=O)N(c3cccc(C)c3C)C2)no1 (centres undefined) | 0 | 0 | 0 | 0 | 0
COc1ccc2c(c1OC)C(=O)OC2Nc1nc(-c2cc3cc(Br)ccc3oc2=O)cs1 (centres undefined) | 0 | 0 | 0 | 0 | 0
Cc1nnc(SCc2ccc(Cl)cc2)n1CC1CCCO1 (centres undefined) | 0 | 0 | 0 | 0 | 0
O=C(c1ccc2nc3ccccc3c(=O)n2c1)N1CCN(Cc2ccc3c(c2)OCO3)CC1 | 0 | 0 | 0 | 0 | -9.6
CCOC(=O)Cc1cnc(NC(=O)CSc2nc3ncnc(N)c3[nH]2)s1 | 0 | 0 | 0 | 0 | 0
CCOC(=O)CNC(=S)n1cnc(N)n1 | 0 | 0 | 0 | 0 | 0
CCN1CCN(C(=O)c2ccc(CS(=O)(=O)Cc3ccccc3C)o2)CC1 | 0 | 0 | 0 | 0 | 0
N#Cc1cc2ccccc2nc1SCc1ccccn1 | 0 | 0 | 0 | 0 | 0
COc1ccc(NS(=O)(=O)c2ccc(O)c(NC(=O)c3ccc(S(=O)(=O)N4CCCC4)cc3)c2)cc1 | 0 | 0 | 0 | 0 | 0
Cc1sc(N(C(=O)CCc2ccccc2)c2ccc(C(=O)O)cc2)nc1-c1ccccc1 | 0 | 0 | 0 | 0 | 0
Cc1ccc(C(c2sc3nc(C)nn3c2O)N2CCN(c3ccccc3F)CC2)cc1 (centres undefined) | 0 | 0 | 0 | 0 | -5.2
C(C#CCCCCCCCCC[n+]1ccccc1)#CCCCCCCCCC[n+]1ccccc1 | 0 | -12.2 | 0 | 0 | 0
CCc1ccc(S(=O)(=O)N2CCN(c3ncccn3)CC2)cc1 | 0 | 0 | 0 | 0 | 0
COc1ccccc1NS(=O)(=O)c1cccc(C(=O)N/N=C/c2ccc(C)o2)c1 | 17.6 | 0 | 0 | 0 | 0
c1ccc(Nc2nc(-c3ccccn3)cs2)cc1 | 0 | 0 | 0 | 0 | 0
Cc1ccc(C2C(C#N)=C(N)Oc3n[nH]c(-c4ccccc4)c32)o1 (centres undefined) | 0 | 0 | 50.2 | 0 | 0
COc1cccc2sc(Nc3nc(-c4ccccn4)cs3)nc12 | 7.81 | -8.67 | 0 | 0 | 0
Cc1ccc(-n2nc(C)c(/C=N/NC(=O)c3cccnc3)c2Cl)cc1 | 0 | 0 | 0 | 0 | -4.8
Cc1ccc(C(=O)O)cc1-c1ccc(C=C2C(=O)c3ccccc3C2=O)o1 | 0 | 0 | 41 | 0 | 0
O=C1NC2(CCCCC2)C(=O)N1Cc1ccc([N+](=O)[O-])cc1 | 0 | 0 | 0 | 0 | -7.2
Cc1cc(C)cc(NC(=S)N2CCN(S(=O)(=O)c3ccccc3)CC2)c1 | 0 | 0 | 0 | 0 | 0
SMILES | MrgX1 allo act | RGS4 act | MrgX1 agonist | RGS4 block | MrgX1 antag
CCCOc1ccc(Oc2nc(-c3ccncc3)nc3ccccc23)cc1 | 0 | 0 | 0 | 0 | 0
CS(=O)(=O)N(Cc1ccco1)CC(O)Cn1cc(C=O)c2ccccc21 (centres undefined) | 0 | 0 | 0 | 0 | -5.72
O=C(NCCCNC(=O)c1ccc(Cl)cc1Cl)c1cnccn1 | 0 | 0 | 0 | 0 | 0
O=C(Nc1ccon1)c1ccc(Cl)s1 | 0 | 0 | 0 | 0 | 0
COc1ccc(S(=O)(=O)n2[nH]c(=O)c(CCO)c2C)c([N+](=O)[O-])c1 | 7.9 | 0 | 0 | 0 | 0
C=CCNc1nc(Nc2ccc(-c3nc4ccccc4o3)cc2)nc(N2CCOCC2)n1 | 0 | -7.11 | 0 | 0 | 0
O=C(NC1CCN(C(=O)N2CCOCC2)CC1)c1ccccc1 | 0 | 0 | 0 | 0 | 0
O=[N+]([O-])c1ccc(S(=O)(=O)CC2CSc3nc4ccccc4n32)cc1 (centres undefined) | 0 | 0 | 0 | 0 | -5
O=C(Nc1nnc(-c2ccc(F)cc2)o1)c1cccc([N+](=O)[O-])c1 | 0 | 0 | 58.1 | 0 | 0
CS(=O)(=O)C1=NSC2=NC(=O)/C(=C\c3ccc(OC(=O)c4ccco4)c(Br)c3)C(=N)N21 | 17 | 0 | 0 | 0 | 0
CC(C)c1ccc(OCC(=O)NC(C)c2ccccc2)cc1 (centres undefined) | 0 | 0 | 0 | 0 | 0
Cc1ccc(C2C=C(c3ccccc3)Nc3ncnn32)cc1 (centres undefined) | 7.81 | 0 | 0 | 0 | 0
C[N+]1(C)CCCC(OC(=O)C(O)(c2ccccc2)c2ccccc2)C1 (centres undefined) | 0 | -11 | 0 | 0 | 0
COc1ccc(N=C2S/C(=C\c3ccc(N4CCOCC4)o3)C(=O)N2CCc2c[nH]c3ccccc23)cc1 | 0 | 0 | 0 | 0 | -7.14
CSCCC(NC(=O)c1ccco1)C(=O)OCc1cc([N+](=O)[O-])cc2c1OCOC2 (centres undefined) | 0 | 0 | 28 | 0 | 0
CC1CCCC(C)N1C(=O)COC(=O)Cc1ccc(Cl)cc1 (centres undefined) | 0 | 0 | 0 | 0 | 0
COc1ccc(-c2ccnc3c(C(=O)O)cnn23)cc1 | 0 | 0 | 0 | 0 | 0
O=C(O)c1ccc(CSc2nc(-c3ccc(Cl)cc3)cc(C(F)(F)F)n2)cc1 | 0 | -7.5 | 0 | 0 | 0
Cc1cccc(-c2oc3ccccc3c2-c2ccc3c(c2)OCO3)c1 | 0 | 0 | 0 | 0 | -6
O=C(N/N=C/c1c[nH]c2ccccc12)c1ccc2c(c1)OCCO2 | 0 | 0 | 0 | 0 | 0
COc1ccc(C(=O)C2CCCN(C(=O)c3cccc(N(C)C)c3)C2)cc1OC (centres undefined) | 0 | 0 | 0 | 0 | 0
Cc1cc2n(c1)CCn1c(C)ccc1-2 | 0 | 0 | 0 | 0 | -4.62
Cc1ccc(/C(O)=C2/C(=O)C(=O)N(CCCn3ccnc3)C2c2ccccn2)cc1 (centres undefined) | - | 0 | - | 0 | -
COc1ccc([C@H]2[C@H](C(=O)C(C)(C)C)N3N=Cc4ccccc4C3C23C(=O)OC(C)(C)OC3=O)cc1 (some centres undefined) | 0 | 0 | 0 | 0 | -6.1
C=C(C)COc1ccc(-c2nc(N)ncc2Oc2ccccc2OC)c(O)c1 | 0 | - | 0 | - | 0
Cc1ccc(C2C(C#N)=C(N)Oc3c2sc2ccccc32)o1 (centres undefined) | 9.16 | 0 | 0 | 0 | 0
COc1ccc(C2SCCN2C(=S)Nc2cccc(C(F)(F)F)c2)cc1 (centres undefined) | 0 | 0 | 0 | 0 | -5.3
COc1ccc([C@@H]2[C@@H](C(=O)C(C)(C)C)N3N=Cc4ccccc4[C@@H]3C23C(=O)OC(C)(C)OC3=O)cc1OC | 0 | -7.2 | 0 | 0 | 0
COc1ccccc1NC(=O)Cc1noc(CSc2nnc(C)n2C)n1 | 0 | 0 | 0 | 0 | 0

Assay outcomes deposited in PubChem by Johns Hopkins Ion Channel Center.
